The structures appear in SMILES notation. pIC50: −log10 of the molar value. Where two headings read alike, the source gives them in different places.

Series [1] relates to CUTO-3 cells. Briefly: Proliferation of CUTO-3 tumor cells. In kind it is cell-based, human.
Series [2] relates to HCC78 NSCLC cell line. Description: Proliferation of HCC78 NSCLC cell line. It counts as cell-based, human. In outline:
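HCC-78 cells were obtained from ATCC (STR-authenticated) and passaged under 6 months. Cells were exposed to test compound for 72 hours, and viability was read by CellTiter Glo luminescence.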

Series [3] has as its system ROS1 autophosphorylation and ERK in CD74-ROS1 wild-type transformed Ba/F3 cells. Description: Western blot of ROS1. It counts as cell-based, murine. In general terms: Immunoblotting shows a protein as a band on a membrane.
The subject of series [4] is ROS1-rearranged NSCLC. Conditions: phase II; cited from earlier work.
The subject of series [5] is ROS1 autophosphorylation and ERK in CD74-ROS1 G2032R transformed Ba/F3 cells. Description: Western blot of ROS1. It counts as cell-based, murine.
Series [6] deals with ROS1 autophosphorylation and ERK in CD74-ROS1 L2026M transformed Ba/F3 cells. Briefly: Western blot of ROS1. It counts as cell-based, murine.
For series [7], the target named is Ba/F3 cells transformed with CD74-ROS1 (wild-type) (Homo sapiens, UniProt P04233+P08922). Briefly: Proliferation of Ba/F3 cells transformed with CD74-ROS1 wild-type. It counts as cell-based, murine. Conditions: peak plasma level obtained through FDA-approved oral dosing.
Ba/F3 cells transformed with CD74-ROS1 (wild-type), sequence (P08922 1883-2347 limits assumed, one chain of several): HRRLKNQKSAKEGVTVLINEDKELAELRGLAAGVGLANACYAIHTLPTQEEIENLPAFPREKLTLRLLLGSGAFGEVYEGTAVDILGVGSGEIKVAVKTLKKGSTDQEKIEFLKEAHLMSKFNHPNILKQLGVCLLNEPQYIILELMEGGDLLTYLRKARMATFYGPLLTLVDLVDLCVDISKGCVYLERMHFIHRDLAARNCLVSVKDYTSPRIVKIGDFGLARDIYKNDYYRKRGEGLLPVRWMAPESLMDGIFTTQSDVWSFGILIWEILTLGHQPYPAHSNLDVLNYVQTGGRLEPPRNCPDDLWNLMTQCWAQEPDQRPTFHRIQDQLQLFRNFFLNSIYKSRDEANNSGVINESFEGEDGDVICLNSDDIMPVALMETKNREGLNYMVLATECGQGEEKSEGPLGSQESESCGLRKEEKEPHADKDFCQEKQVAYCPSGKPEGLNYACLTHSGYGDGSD
Series [8] relates to medullary thyroid cancer. To be noted: cited from earlier work.
Series [9] relates to prostate cancer. Conditions: cited from earlier work.
The subject of series [10] is RET-rearranged NSCLC. To be noted: of 3 patients with RET-rearranged NSCLC; cited from earlier work.
Series [11] deals with ROS1-rearranged metastatic lung adenocarcinoma. Description: Treatment of one patient with ROS1-rearranged metastatic lung adenocarcinoma.
Series [12] deals with Parental Ba/F3 cells. Description: Proliferation of parental Ba/F3 cells grown in the presence of IL-3. To be noted: read-out: IC50 Parental Ba/F3. In kind it is cell-based, murine. A digest of the protocol: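 Parental Ba/F3 cells are immortalized murine bone-marrow pro-B cells. They were incubated with test compound for 72 hours, and viability was measured by CellTiter Glo. Final DMSO was under 0.5%.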

Series [13] relates to NTRK1 autophosphorylation in NIH-3T3 cells transformed with FLAG-tagged CD74-NTRK1. In kind it is cell-based. To be noted: 6 hours, western blot.
For series [14], the system named is NTRK1 autophosphorylation in CUTO-3 cells (MPRIP-NTRK1). Description: Western blot of NTRK1 autophosphorylation in CUTO-3 cells. It counts as cell-based, human. Conditions: 6 hours, dovitinib at 1000 nM. A digest of the protocol:
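CUTO-3 cells (MPRIP-NTRK1, patient-derived) were treated with inhibitor for 6 hours. They were lysed for 30 min in 0.1% Triton X-100 plus protease inhibitor. Lysates were run on 4–12% Bis-Tris gels and transferred to PVDF. Membranes were blocked in 5% milk, then probed with primary antibody at 1:1,000 and secondary at 1:5,000.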

Series [15] deals with F589V CD74-NTRK1. In kind it is cell-based. To be noted: 293 cells transiently transfected with wild-type and F589V CD74-NTRK1.
For series [16] the following is noted: observed in clinical trials; cited from earlier work.
Where [17] appears, read: Homo sapiens, HCC78, read-out: IC50 inhibition of the HCC78 NSCLC cell line.
[18] abbreviates: Homo sapiens, CUTO-3, read-out: IC50 inhibition of CUTO-3 cells, proliferation.
Setting [19] is: read-out: IC50 inhibition of CUTO-3 cells, proliferation.

In the case of `C[C@@H](Oc1cc(-c2cnn(C3CCNCC3)c2)cnc1N)c1c(Cl)ccc(F)c1Cl` [Crizotinib, crizotinib], the pIC50 in series [1] (Homo sapiens, CUTO-3, read-out: IC50 inhibition of CUTO-3 cells) is 6.34. The pIC50 in series [2] (setting [17]) was 5.80. Moreover, in [3], the “phosphorylation of ROS1 and ERK” value was “inhibits the phosphorylation of ROS1 and ERK”. Further, in [4], the progression-free survival is given as 19.2 month and the response rate is 72%.
In the case of `CN1CCN(c2ccc(C(=O)Nc3n[nH]c4ccc(Cc5cc(F)cc(F)c5)cc34)c(NC3CCOCC3)c2)CC1` [Entrectinib, entrectinib], the pIC50 in series [2] (setting [17]) is 6.35. Also, the “phosphorylation of ROS1 and ERK” value in series [3], in series [5] and in [6] was “only effective at blocking activity of wild-type ROS1 signaling” in each case.
On to `Cc1cc(Nc2ncc(Cl)c(Nc3ccccc3S(=O)(=O)C(C)C)n2)c(OC(C)C)cc1C1CCNCC1` [Ceritinib], for which the pIC50 in series [2] (setting [17]) is 6.28.
For `COc1cc2nccc(Oc3ccc(NC(=O)C4(C(=O)Nc5ccc(F)cc5)CC4)cc3)c2cc1OC` [Cabozantinib, cabozantinib], in series [7], the “fold by which inhibitory concentrations are below the peak plasma level” value is ~ 50 fold. Also, the pIC50 in series [2] (setting [17]) is 5.87. The “phosphorylation of ROS1 and ERK” value in series [3] is “a decrease is seen in the phosphorylation of ROS1 and ERK”; in [5] it was “a decrease is seen in the phosphorylation of ROS1 and ERK”; in series [6], “a decrease is seen in the phosphorylation of ROS1 and ERK”. In series [8] (medullary thyroid cancer study), the patients with dose-reductions is on record as 79%. The progression-free survival in series [8] (medullary thyroid cancer, vs. 4 months placebo) is 11.2 months. The “patients with doses held” value in [8] (medullary thyroid cancer) is listed as 65%. Further, the “patients with discontinuation due to adverse events” value in series [8] (phase III thyroid cancer study) is reported as 16%. Besides, the figures for the discontinuation rate in [9] (40 mg group) and in series [9] (100 mg group) were 18% and 25%, respectively. Besides, the “rate of dose reduction” value in series [9] (40 mg group) is 31%; in series [9] (100 mg group), 84%. In [10], the “patients with a partial response” value is given as 2 patients. Also, the “patients with stable disease” value in [10] is 1 patient. The “right lower lobe lesion size on CT” value in series [11] (4 weeks after initiation of cabozantinib, from 1.7 cm) was 1.4 cm. Moreover, the fatigue entry in series [11] (single patient, after approximately 3 weeks on treatment) is given as “grade II”. For the same compound, the palmar-plantar erythrodysesthesia entry in series [11] (single patient, after approximately 3 weeks on treatment, 140 to 80 mg daily) is “grade III”.
Turning to `C[C@]12O[C@H](C[C@]1(O)CO)n1c3ccccc3c3c4c(c5c6ccccc6n2c5c31)CNC4=O` [lestaurtinib, Lestaurtinib], the pIC50 in series [12] (Mus musculus, BaF3, 72 h) is 5.47; in series [1] (setting [18]), 8.46; in series [1] (setting [19]), 8.52. The “inhibition of NTRK1 autophosphorylation” value was “inhibit NTRK1 autophosphorylation” in [13] and “inhibited NTRK1 autophosphorylation” in series [14]. In addition, in series [15], the “effect of F589V mutation on inhibition of NTRK1 autophosphorylation” value was “did not affect inhibition of NTRK1 autophosphorylation”.
As to `COc1cc(N2CCC(N3CCN(C)CC3)CC2)ccc1Nc1ncc(Cl)c(Nc2ccccc2P(C)(C)=O)n1` [Brigatinib, brigatinib], the pIC50 in [2] (setting [17]) is 5.66. In addition, the “phosphorylation of ROS1 and ERK” value in [3] was “inhibits the phosphorylation of ROS1 and ERK”; in series [5], “less activity seen”; in series [6] it was “inhibits the phosphorylation of ROS1 and ERK”.
Turning to `CN1CCN(c2ccc3nc(-c4c(N)c5c(F)cccc5[nH]c4=O)[nH]c3c2)CC1` [dovitinib, Dovitinib], the pIC50 in series [12] (Mus musculus, BaF3, 72 h) was 5.38; in series [1] (setting [18]), 6.77. Moreover, the “inhibition of NTRK1 autophosphorylation” value in series [13] is given as “weaker than would be suggested by its IC50 value”; in [14], “partial inhibition”. The “peak plasma level with oral dosing” value in series [16] is given as 568 nM.
On to `CCc1cc2c(cc1N1CCC(N3CCOCC3)CC1)C(C)(C)c1[nH]c3cc(C#N)ccc3c1C2=O` [Alectinib], for which, in series [2] (setting [17]), the pIC50 is 6.12.
On to `COc1cc2c(Oc3ccc(NC(=O)C4(C(=O)Nc5ccc(F)cc5)CC4)cc3F)ccnc2cc1OCCCN1CCOCC1` [Foretinib, foretinib], for which the pIC50 in series [2] (setting [17]) was 6.34. Further, the “phosphorylation of ROS1 and ERK” value in [3] is “a decrease is seen in the phosphorylation of ROS1 and ERK”; in series [5], “a decrease is seen in the phosphorylation of ROS1 and ERK”; in series [6], “a decrease is seen in the phosphorylation of ROS1 and ERK”.
In the case of `Cc1cc(N2CCOCC2)cc2[nH]c(-c3c(NC[C@@H](O)c4cccc(Cl)c4)cc[nH]c3=O)nc12` [BMS-536924], the pIC50 in series [12] (parental Ba/F3 cells, 72 hours) was 5.56; in series [1] (setting [19]), 7.47. Besides, the “inhibition of NTRK1 autophosphorylation” value in series [13] was “inhibit NTRK1 autophosphorylation”; in series [14] it was “inhibited NTRK1 autophosphorylation”. In addition, the “effect of F589V mutation on inhibition of NTRK1 autophosphorylation” value in series [15] is reported as “did not affect inhibition of NTRK1 autophosphorylation”.
For the compound `C[C@H]1Oc2cc(cnc2N)-c2c(nn(C)c2C#N)CN(C)C(=O)c2ccc(F)cc21` [PF-06463922], the pIC50 in series [2] (read-out: IC50 inhibition of the HCC78 NSCLC cell line, proliferation) was less than 5.00. The “phosphorylation of ROS1 and ERK” value was “inhibited wild-type and L2026M mutant ROS1 autophosphorylation and ERK activation” in series [3]; “little effect on signaling” in [5]; “inhibited wild-type and L2026M mutant ROS1 autophosphorylation and ERK activation” in series [6].

The values above are taken from publication PMC5203969 (Clinical cancer research : an official journal of the …, 2016).
